Values after ≈ are worked out from the molar mass of the structure shown.
Tests used:
[1] = molecular target: T1, Mannose-6-phosphate isomerase (Homo sapiens, UniProt P34949); test: Inhibition of phosphomannose isomerase (unknown origin)
T1 sequence (P34949 whole entry): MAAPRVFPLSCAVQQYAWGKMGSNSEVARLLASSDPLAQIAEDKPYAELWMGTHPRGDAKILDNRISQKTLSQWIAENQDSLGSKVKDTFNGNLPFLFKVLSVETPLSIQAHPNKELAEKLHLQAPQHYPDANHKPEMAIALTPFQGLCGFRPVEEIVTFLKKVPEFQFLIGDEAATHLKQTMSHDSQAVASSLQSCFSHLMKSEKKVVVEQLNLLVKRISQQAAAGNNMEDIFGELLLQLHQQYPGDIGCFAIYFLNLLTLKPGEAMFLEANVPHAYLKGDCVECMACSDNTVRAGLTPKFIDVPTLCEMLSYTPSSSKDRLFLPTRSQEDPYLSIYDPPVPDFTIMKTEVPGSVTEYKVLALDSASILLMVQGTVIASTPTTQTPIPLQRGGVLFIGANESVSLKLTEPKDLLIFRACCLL

[2] = molecular target: T2, Phosphomannomutase 2 (Homo sapiens, UniProt O15305); test: Inhibition of PMM2 (unknown origin)
T2 sequence (O15305 whole entry): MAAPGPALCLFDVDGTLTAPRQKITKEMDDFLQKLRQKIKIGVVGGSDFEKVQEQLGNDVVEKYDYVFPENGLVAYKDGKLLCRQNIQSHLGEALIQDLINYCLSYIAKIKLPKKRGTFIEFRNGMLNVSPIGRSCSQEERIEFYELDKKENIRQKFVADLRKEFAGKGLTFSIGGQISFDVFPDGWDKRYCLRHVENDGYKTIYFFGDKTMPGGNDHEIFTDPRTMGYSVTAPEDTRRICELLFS

[3] = molecular target: T3, Phosphoethanolamine/phosphocholine phosphatase (Homo sapiens, UniProt Q8TCT1); test: Inhibition of PHOSPHO1 phosphoethanolamine activity (unknown origin) assessed as amount of inorganic phosphate release after 30 mins
T3 sequence (Q8TCT1 whole entry): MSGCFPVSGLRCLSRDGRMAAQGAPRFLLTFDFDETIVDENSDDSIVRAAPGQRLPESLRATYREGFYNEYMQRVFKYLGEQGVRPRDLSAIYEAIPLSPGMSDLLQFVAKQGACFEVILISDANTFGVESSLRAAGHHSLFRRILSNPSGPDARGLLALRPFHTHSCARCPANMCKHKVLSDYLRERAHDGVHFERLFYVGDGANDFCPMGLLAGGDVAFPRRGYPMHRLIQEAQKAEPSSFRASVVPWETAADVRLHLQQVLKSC

[4] = Cytotoxicity against human Fa2N-4 cells after 24 hrs by ATP-lite 1-step assay; format: cell-based; details: fa2n-4, 24 h, read-out: LC50 (the source's name)
[5] = Permeability of the compound at donor pH 6.2 and acceptor pH 7.4 by PAMPA; format: ADME
Procedure, shortened: (§1)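 PAMPA with the acceptor compartment at pH 7.4 and the donor at pH 5.0, 6.2 or 7.4. Permeability reported as ×10^-6 cm/s. Part of an in vitro ADME panel.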

[6] = Permeability of the compound at donor pH 7.4 and acceptor pH 7.4 by PAMPA; format: ADME; procedure, shortened: as §1
[7] = Metabolic stability in human plasma assessed as compound remaining at 1:1 1 x pH7.4 PBS measured at 3 hrs by LC-MS/MS analysis; format: ADME, cell-free; details: pH 7.4, read-out: Stability
Procedure, shortened: (§2)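 Stability of each analogue was reported as % of compound remaining. For liver microsomes this was after 1 hr, with runs with and without NADPH. For plasma this was after 3 hrs in plasma mixed 1:1 with 1× PBS, pH 7.4. Both human and mouse matrices were used.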

[8] = Aqueous solubility of the compound in pH 6.2 pION buffer by UV kinetic solubility method; format: physicochemical
Procedure, shortened: (§3)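 Kinetic solubility in pION's buffer at pH 5.0, 6.2 or 7.4, reported in µg/ml. Part of an in vitro ADME panel.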

[9] = Metabolic stability in mouse plasma assessed as compound remaining at 1:1 1 x pH7.4 PBS measured at 3 hrs by LC-MS/MS analysis; format: ADME, cell-free; details: pH 7.4, read-out: Stability; procedure, shortened: as §2
[10] = Plasma protein binding in mouse at 1 uM by LC-MS analysis; format: ADME, cell-free; details: read-out: PPB (converted)
Procedure, shortened: (§4)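 Read-out was % of compound bound in human or mouse plasma, each tested at 1 µM and 10 µM.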

[11] = Aqueous solubility of the compound in pH 7.4 pION buffer by UV kinetic solubility method; format: physicochemical; procedure, shortened: as §3
[12] = Plasma protein binding in human at 10 uM by LC-MS analysis; format: ADME, cell-free; details: read-out: PPB (converted); procedure, shortened: as §4
[13] = Metabolic stability in mouse liver microsomes measured at 1 uM after 1 hr at pH 7.4 by LC-MS/MS analysis; format: ADME; details: read-out: Stability; procedure, shortened: as §2
[14] = Metabolic stability in human liver microsomes measured at 1 uM after 1 hr at pH 7.4 by LC-MS/MS analysis; format: ADME; details: read-out: Stability; procedure, shortened: as §2
[15] = Metabolic stability in human plasma assessed as compound remaining at 1 x pH7.4 PBS measured at 3 hrs by LC-MS/MS analysis; format: ADME, cell-free; details: pH 7.4, read-out: Stability; procedure, shortened: as §2
[16] = Metabolic stability in mouse plasma assessed as compound remaining at 1 x pH7.4 PBS measured at 3 hrs by LC-MS/MS analysis; format: ADME, cell-free; details: pH 7.4, read-out: Stability; procedure, shortened: as §2
[17] = Plasma protein binding in mouse at 10 uM by LC-MS analysis; format: ADME, cell-free; details: read-out: PPB (converted); procedure, shortened: as §4
[18] = Aqueous solubility of the compound in pH 5 pION buffer by UV kinetic solubility method; format: physicochemical; procedure, shortened: as §3
[19] = Permeability of the compound at donor pH 5.0 and acceptor pH 7.4 by PAMPA; format: ADME; procedure, shortened: as §1
[20] = Metabolic stability in human liver microsomes measured at 1 uM after 1 hr at pH 7.4 by LC-MS/MS analysis in absence of NADPH; format: ADME; details: read-out: Stability; procedure, shortened: as §2
[21] = Metabolic stability in mouse liver microsomes measured at 1 uM after 1 hr at pH 7.4 by LC-MS/MS analysis in absence of NADPH; format: ADME; details: read-out: Stability; procedure, shortened: as §2
[22] = Plasma protein binding in human at 1 uM by LC-MS analysis; format: ADME, cell-free; details: read-out: PPB (converted); procedure, shortened: as §4

Compound	IC50 [2]	IC50 [3]	CC50 [4]	permeability [5]	permeability [6]	remaining at 3 h [7]	solubility kinetic [8]	remaining at 3 h [9]	fraction unbound at 1 µM [10]	solubility kinetic [11]	fraction unbound at 10 µM [12]	remaining at 1 h, 1 µM [13]	remaining at 1 h, 1 µM [14]	remaining at 3 h [15]	remaining at 3 h [16]	fraction unbound at 10 µM [17]	solubility kinetic [18]	permeability [19]	further results
Cc1ccc(-n2sc3ccccc3c2=O)cc1	> 30 µM	1.3 µM	–	–	–	–	–	–	–	–	–	–	–	–	–	–	–	–	IC50 [1]: 3.9 µM
O=c1c2ccccc2sn1-c1cc(S(=O)(=O)N2CCOCC2)ccc1N1CCCC1	–	7.5 µM	–	–	–	–	–	–	–	–	–	–	–	–	–	–	–	–	–
CN(C)S(=O)(=O)c1cccc(-n2sc3ccccc3c2=O)c1	–	–	> 50 µM	817 ×10⁻⁶ cm/s	777 ×10⁻⁶ cm/s	32.3%	24.6 µg/mL (≈ 73.6 µM)	40%	0.644	23.8 µg/mL (≈ 71.2 µM)	0.435	100%	72.4%	11.4%	65.3%	0.659	23.4 µg/mL (≈ 70 µM)	781 ×10⁻⁶ cm/s	–
O=C(O)c1cccc(-n2sc3ccccc3c2=O)c1	–	–	> 50 µM	18 ×10⁻⁶ cm/s	< 4.4 ×10⁻⁶ cm/s	55.5%	> 27 µg/mL	71.2%	0.812	> 27 µg/mL	0.406	100%	100%	50.2%	100%	0.699	> 27 µg/mL	157 ×10⁻⁶ cm/s	–
COC(=O)c1cccc(-n2sc3ccccc3c2=O)c1	12 µM	–	> 50 µM	1231 ×10⁻⁶ cm/s	1300 ×10⁻⁶ cm/s	49.3%	18.9 µg/mL (≈ 66.2 µM)	55.2%	0.52	20.8 µg/mL (≈ 72.9 µM)	0.427	45.9%	72.4%	15.4%	59.6%	0.624	12.6 µg/mL (≈ 44.2 µM)	1294 ×10⁻⁶ cm/s	remaining at 1 h, 1 µM [20]: 31.5%; remaining at 1 h, 1 µM [21]: 44.6%; fraction unbound at 1 µM [22]: 0.588
